Results published in ChEMBL document CHEMBL1157812, “Mechanism-based inhibitors of the aspartyl protease plasmepsin II as potential antimalarial agents” (J Med Chem, 2010).
Active and inactive are the calls of the source. The rule behind the calls is not given here.

Assays:
[1] = biological target: Plasmepsin II (Plasmodium falciparum) (UniProt P46925); assay: Inhibition of Plasmodium falciparum plasmepsin-2 expressed in Escherichia coli BL21 (DE3) at 1 uM after 1 to 2 hrs
[2] = biological target: Plasmepsin II (Plasmodium falciparum) (UniProt P46925); assay: Inhibition of Plasmodium falciparum plasmepsin-2 expressed in Escherichia coli BL21 (DE3) assessed as residual activity at 1 uM measured after overnight dialysis by spun column chromatography
[3] = biological target: Plasmepsin II (Plasmodium falciparum) (UniProt P46925); assay: Inhibition of Plasmodium falciparum plasmepsin-2 expressed in Escherichia coli BL21 (DE3) at 1 uM after 30 min by FRET assay
[4] = biological target: Plasmepsin II (Plasmodium falciparum) (UniProt P46925); assay: Irreversible inhibition of Plasmodium falciparum plasmepsin-2 expressed in Escherichia coli BL21 (DE3) at 1 uM measured after overnight dialysis by spun column chromatography
Plasmepsin II [5] = biological target: T1, Plasmepsin II (Plasmodium falciparum, UniProt P46925); assay: Competitive inhibition of Plasmodium falciparum plasmepsin-2 expressed in Escherichia coli BL21 (DE3) after 30 min by FRET assay
Procedure, shortened: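 Recombinant mature Plm II from inclusion bodies, refolded and activated in 0.1 M sodium citrate pH 4.7, stored in 20 mM Tris-HCl pH 8.5 with 0.25 M NaCl. FRET assay in NaOAc buffer pH 5.0 using 2.5 nM enzyme and 1 μM DABCYL-Glu-Arg-Nle-Phe-Leu-Ser-Phe-Pro-EDANS substrate. Inhibitor, enzyme and substrate incubated 30 min at 37 C; EDANS fluorescence read at excitation 336 nm.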

[6] = Selectivity ratio of IC50 for human cathepsin D to IC50 for Plasmodium falciparum plasmepsin-2 expressed in Escherichia coli BL21 (DE3)
CHO [7] = assay: Cytotoxicity against CHO cells at 10 uM after 24 hrs by MTS assay; assay type: cell-based, Cricetulus griseus; settings: chinese hamster
Cathepsin D = Cathepsin D (Homo sapiens, UniProt P07339); assay: Inhibition of human cathepsin D after 30 mins by FRET assay
Plasmodium falciparum [8] = assay: Antiplasmodial activity against Plasmodium falciparum 3D7 trophozoites infected in human erythrocytes assessed as [3H]hypoxanthine incorporation into nucleic acid after 30 hrs by beta-scintillation counting; assay type: functional, organism-based
[9] = Selectivity ratio of Ki for human cathepsin D to Ki for Plasmodium falciparum recombinant plasmepsin-2
Plasmodium falciparum [10] = assay: Antiplasmodial activity against Plasmodium falciparum assessed as inhibition of parasite growth at 20 uM; assay type: functional
[11] = Selectivity ratio of Ki for human cathepsin D to Ki for Plasmodium falciparum plasmepsin-2
Plasmepsin II [12] = biological target: T1, Plasmepsin II; assay: Inhibition of Plasmodium falciparum plasmepsin-2
Plasmodium falciparum [13] = assay: Antiplasmodial activity against Plasmodium falciparum infected in human erythrocytes assessed as inhibition of parasite growth; assay type: functional; settings: read-out: ED50 (the source's name)
CHO [14] = assay: Cytotoxicity against CHO cells at 100 ug/mL after 24 hrs by MTS assay; assay type: cell-based, Cricetulus griseus; settings: chinese hamster
Plasmepsin II [15] = biological target: T1, Plasmepsin II; assay: Inhibition of Plasmodium falciparum plasmepsin-2 expressed in Escherichia coli BL21 (DE3) after 40 min by Kitz-Wilson plot analysis
[16] = biological target: Plasmepsin II (Plasmodium falciparum) (UniProt P46925); assay: Inhibition of Plasmodium falciparum plasmepsin-2 expressed in Escherichia coli BL21 (DE3) at compound to substrate ratio of 1:1 to 1: 5 after 2 hrs by FRET assay
CHO [17] = assay: Cytotoxicity against CHO cells at 250 ug/mL after 24 hrs by MTS assay; assay type: cell-based, Cricetulus griseus; settings: chinese hamster

Sequence of Cathepsin D (P07339 65-162 limits assumed): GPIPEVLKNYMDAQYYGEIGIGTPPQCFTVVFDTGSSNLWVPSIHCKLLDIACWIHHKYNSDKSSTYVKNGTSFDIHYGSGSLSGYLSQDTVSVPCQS
Sequence of Cathepsin D (P07339 169-412 limits assumed): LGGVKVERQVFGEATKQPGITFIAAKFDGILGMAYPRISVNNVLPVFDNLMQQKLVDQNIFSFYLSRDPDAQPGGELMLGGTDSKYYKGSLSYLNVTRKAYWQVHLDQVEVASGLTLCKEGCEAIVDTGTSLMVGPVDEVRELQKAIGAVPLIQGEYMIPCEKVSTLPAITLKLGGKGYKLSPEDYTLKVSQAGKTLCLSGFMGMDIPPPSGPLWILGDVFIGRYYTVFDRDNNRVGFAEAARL
T1 sequence (P46925 whole entry): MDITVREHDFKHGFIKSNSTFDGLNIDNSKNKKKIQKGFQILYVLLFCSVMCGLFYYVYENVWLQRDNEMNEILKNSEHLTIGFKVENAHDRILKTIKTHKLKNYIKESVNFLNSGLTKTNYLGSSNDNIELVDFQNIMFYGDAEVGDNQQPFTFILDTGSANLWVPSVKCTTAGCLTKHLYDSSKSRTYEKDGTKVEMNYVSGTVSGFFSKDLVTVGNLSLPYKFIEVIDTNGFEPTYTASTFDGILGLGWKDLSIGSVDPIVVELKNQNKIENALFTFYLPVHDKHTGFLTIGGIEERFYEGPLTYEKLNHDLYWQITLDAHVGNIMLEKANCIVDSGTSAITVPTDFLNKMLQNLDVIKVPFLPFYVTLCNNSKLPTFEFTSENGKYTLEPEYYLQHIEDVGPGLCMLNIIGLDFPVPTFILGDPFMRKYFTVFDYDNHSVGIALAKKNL
Sequence of Plasmepsin II (Plasmodium falciparum) (P46925 125-453 limits assumed): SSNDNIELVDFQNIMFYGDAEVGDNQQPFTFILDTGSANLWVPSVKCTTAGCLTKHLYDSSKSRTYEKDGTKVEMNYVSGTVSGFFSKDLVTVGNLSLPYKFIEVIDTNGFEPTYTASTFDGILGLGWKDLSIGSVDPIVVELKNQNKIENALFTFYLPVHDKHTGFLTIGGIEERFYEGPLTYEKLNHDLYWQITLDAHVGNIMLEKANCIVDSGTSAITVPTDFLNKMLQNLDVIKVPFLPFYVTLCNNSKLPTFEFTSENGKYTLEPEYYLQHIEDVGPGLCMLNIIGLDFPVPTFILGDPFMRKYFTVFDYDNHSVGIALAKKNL

Compound | inhibition [1] [%] | Activity [2] [%] | inhibition [3] | inhibition [4] | IC50 (Plasmepsin II [5]) [nM] | Ratio IC50 [6] | Activity (CHO [7]) | IC50 (Cathepsin D) [nM] | IC50 (Plasmodium falciparum [8]) [nM] | further results
CC(C)CC(=O)N[C@H](C(=O)N[C@H](C(=O)N[C@@H](CC(C)C)[C@@H](O)CC(=O)N[C@@H](C)C(=O)N[C@@H](CC(C)C)[C@@H](O)CC(=O)O)C(C)C)C(C)C | 97.8 | 85.2 | 82.8% |  |  |  |  |  |  | 
CC(C)C[C@H](NC(=O)[C@H](CC#N)NC(=O)C[C@H](O)[C@H](Cc1ccccc1)NC(=O)[C@@H](NC(=O)c1ccccn1)C(C)C)C(N)=O | 76.9 | 88 | 88.2% | inactive | 141 | 1.4 | Non-toxic | 50 |  | 
C#CCNC(=O)[C@H](Cc1ccccc1)NC(=O)C[C@H](O)[C@H](Cc1ccccc1)NC(=O)[C@@H](NC(=O)c1ccccn1)C(C)C | 76.9 | 36.1 | Active | inactive | 22 | 10.6 | Non-toxic | 50 | 9200 | 
CC(C)C[C@H](NC(=O)[C@H](C)NC(=O)C[C@H](O)[C@H](Cc1ccccc1)NC(=O)[C@@H](NC(=O)c1ccccn1)C(C)C)C(N)=O |  |  |  |  |  |  |  |  | 5000 | Ratio Ki [9]: 38; inhibition at 20 µM (Plasmodium falciparum [10]): 54%
Cc1cccc(C)c1OCC(=O)N[C@@H](Cc1ccccc1)[C@@H](O)C[C@H](CC(C)C)NC(=O)[C@H](C(C)C)N1CCCNC1=O |  |  |  |  |  |  |  |  | 5000 | Ratio Ki [11]: 10; Ki (Plasmepsin II [12]): 357 nM
CC(C)C[C@H](NC(=O)[C@H](C)NC(=O)C[C@H](O)[C@H](COCc1ccc(Br)cc1)NC(=O)[C@@H](NC(=O)c1ccccn1)C(C)C)C(N)=O |  |  |  |  |  |  |  |  | 5000 | Ki (Plasmepsin II [12]): 0.5 nM
Cc1ccc(-c2ccc(C[C@H](NC[C@H](O)[C@H](Cc3ccccc3)NC(=O)[C@@H](NC(=O)c3ccccn3)C(C)C)C(N)=O)cc2)cc1 |  |  |  |  |  |  |  |  | 5000 | EC50 (Plasmodium falciparum [13]): 1600 nM
CC(C)C[C@H](NC(=O)[C@H](CCl)NC(=O)C[C@H](O)[C@H](Cc1ccccc1)NC(=O)[C@@H](NC(=O)c1ccccn1)C(C)C)C(N)=O | 76.9 |  | Active | Active | 28 | 3.3 | Non-toxic | 50 |  | Activity (CHO [14]): Non-toxic; Ki (Plasmepsin II [15]): 35.7 nM; inhibition [16]: Active; Activity (CHO [17]): Non-toxic
C#CC[C@H](NC(=O)C[C@H](O)[C@H](Cc1ccccc1)NC(=O)[C@@H](NC(=O)c1ccccn1)C(C)C)C(=O)N[C@@H](CC(C)C)C(N)=O | 76.9 |  | Active | Active | 333 |  | Non-toxic | 50 | 7700 | Ki (Plasmepsin II [15]): 333 nM; inhibition [16]: Active
